Results as given in ChEMBL document CHEMBL1153775, “Synthesis, structure elucidation and antitumour activity of N-substituted amides of 3-(3-ethylthio-1,2,4-triazol-5-yl)propenoic acid” (Eur J Med Chem, 2009).

What was measured:
A549 [1] = assay: Cytotoxicity against human A549 cells assessed as growth inhibition at 0.16 mM after 72 hrs by spectrophotometer using BrdU labeling; assay type: functional; conditions: A549, 72 h, read-out: GI
[2] = Cytotoxicity against human HSF cells assessed as growth inhibition at 0.16 mM after 48 hrs by spectrophotometer using BrdU labeling; assay type: cell-based; conditions: read-out: GI
[3] = Cytotoxicity against human HSF cells assessed as growth inhibition at 0.03 mM after 48 hrs by spectrophotometer using BrdU labeling; assay type: cell-based; conditions: read-out: GI
T47D [4] = assay: Cytotoxicity against human T47D cells assessed as growth inhibition at 0.16 mM after 24 hrs by spectrophotometer using BrdU labeling; assay type: functional; conditions: read-out: GI
T47D [5] = assay: Cytotoxicity against human T47D cells assessed as growth inhibition at 0.03 mM after 48 hrs by spectrophotometer using BrdU labeling; assay type: functional; conditions: read-out: GI
A549 [6] = assay: Cytotoxicity against human A549 cells assessed as growth inhibition at 0.03 mM after 48 hrs by spectrophotometer using BrdU labeling; assay type: functional; conditions: A549, 48 h, read-out: GI
[7] = Cytotoxicity against human HSF cells assessed as growth inhibition at 0.16 mM after 24 hrs by spectrophotometer using BrdU labeling; assay type: cell-based; conditions: read-out: GI
A549 [8] = assay: Cytotoxicity against human A549 cells assessed as growth inhibition at 0.32 mM after 72 hrs by spectrophotometer using BrdU labeling; assay type: functional; conditions: A549, 72 h, read-out: GI
T47D [9] = assay: Cytotoxicity against human T47D cells assessed as growth inhibition at 0.03 mM after 72 hrs by spectrophotometer using BrdU labeling; assay type: functional; conditions: read-out: GI
[10] = Cytotoxicity against human HSF cells assessed as growth inhibition at 0.16 mM after 72 hrs by spectrophotometer using BrdU labeling; assay type: cell-based; conditions: read-out: GI
[11] = Cytotoxicity against human HSF cells assessed as growth inhibition at 0.32 mM after 24 hrs by spectrophotometer using BrdU labeling; assay type: cell-based; conditions: read-out: GI
T47D [12] = assay: Cytotoxicity against human T47D cells assessed as growth inhibition at 0.16 mM after 48 hrs by spectrophotometer using BrdU labeling; assay type: functional; conditions: read-out: GI
[13] = Cytotoxicity against human HSF cells assessed as growth inhibition at 0.32 mM after 72 hrs by spectrophotometer using BrdU labeling; assay type: cell-based; conditions: read-out: GI
T47D [14] = assay: Cytotoxicity against human T47D cells assessed as growth inhibition at 0.32 mM after 24 hrs by spectrophotometer using BrdU labeling; assay type: functional; conditions: read-out: GI
Procedure, shortened: (§1)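 Human breast carcinoma T47D cells were plated at 10⁴ cells per mL on microtiter plates. Each compound was added at three doses, given as mM equivalents of three mass concentrations. Plates were incubated for 24, 48 or 72 h. The read-out was percent growth inhibition (GI).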

T47D [15] = assay: Cytotoxicity against human T47D cells assessed as growth inhibition at 0.32 mM after 72 hrs by spectrophotometer using BrdU labeling; assay type: functional; conditions: read-out: GI; procedure, shortened: as §1
[16] = Cytotoxicity against human HSF cells assessed as growth inhibition at 0.32 mM after 48 hrs by spectrophotometer using BrdU labeling; assay type: cell-based; conditions: read-out: GI
A549 [17] = assay: Cytotoxicity against human A549 cells assessed as growth inhibition at 0.16 mM after 24 hrs by spectrophotometer using BrdU labeling; assay type: functional; conditions: A549, 24 h, read-out: GI
[18] = Cytotoxicity against human HSF cells assessed as growth inhibition at 0.03 mM after 24 hrs by spectrophotometer using BrdU labeling; assay type: cell-based; conditions: read-out: GI
T47D [19] = assay: Cytotoxicity against human T47D cells assessed as growth inhibition at 0.32 mM after 48 hrs by spectrophotometer using BrdU labeling; assay type: functional; conditions: read-out: GI; procedure, shortened: as §1
T47D [20] = assay: Cytotoxicity against human T47D cells assessed as growth inhibition at 0.03 mM after 24 hrs by spectrophotometer using BrdU labeling; assay type: functional; conditions: read-out: GI
A549 [21] = assay: Cytotoxicity against human A549 cells assessed as growth inhibition at 0.03 mM after 72 hrs by spectrophotometer using BrdU labeling; assay type: functional; conditions: A549, 72 h, read-out: GI
A549 [22] = assay: Cytotoxicity against human A549 cells assessed as growth inhibition at 0.32 mM after 24 hrs by spectrophotometer using BrdU labeling; assay type: functional; conditions: A549, 24 h, read-out: GI
A549 [23] = assay: Cytotoxicity against human A549 cells assessed as growth inhibition at 0.03 mM after 24 hrs by spectrophotometer using BrdU labeling; assay type: functional; conditions: A549, 24 h, read-out: GI
[24] = Cytotoxicity against human HSF cells assessed as growth inhibition at 0.03 mM after 72 hrs by spectrophotometer using BrdU labeling; assay type: cell-based; conditions: read-out: GI
A549 [25] = assay: Cytotoxicity against human A549 cells assessed as growth inhibition at 0.32 mM after 48 hrs by spectrophotometer using BrdU labeling; assay type: functional; conditions: A549, 48 h, read-out: GI
T47D [26] = assay: Cytotoxicity against human T47D cells assessed as growth inhibition at 0.16 mM after 72 hrs by spectrophotometer using BrdU labeling; assay type: functional; conditions: read-out: GI; procedure, shortened: as §1
A549 [27] = assay: Cytotoxicity against human A549 cells assessed as growth inhibition at 0.16 mM after 48 hrs by spectrophotometer using BrdU labeling; assay type: functional; conditions: A549, 48 h, read-out: GI

CCSc1n[nH]c(/C=C\C(=O)Nc2ccccc2Cl)n1
inhibition of growth at 160 µM (A549 [1]): 50%
inhibition at 48 h, 160 µM [2]: 0%
inhibition at 48 h, 30 µM [3]: 0%
inhibition of growth at 160 µM (T47D [4]): 0%
inhibition of growth at 30 µM (T47D [5]): 0%
inhibition of growth at 30 µM (A549 [6]): 25%
inhibition at 24 h, 160 µM [7]: 0%
inhibition of growth at 320 µM (A549 [8]): 75%
inhibition of growth at 30 µM (T47D [9]): 5%
inhibition at 72 h, 160 µM [10]: 0%
inhibition at 24 h, 320 µM [11]: 25%
inhibition of growth at 160 µM (T47D [12]): 10%
inhibition at 72 h, 320 µM [13]: 75%
inhibition of growth at 320 µM (T47D [14]): 0%
inhibition of growth at 320 µM (T47D [15]): 90%
inhibition at 48 h, 320 µM [16]: 50%
inhibition of growth at 160 µM (A549 [17]): 50%
inhibition at 24 h, 30 µM [18]: 0%
inhibition of growth at 320 µM (T47D [19]): 10%
inhibition of growth at 30 µM (T47D [20]): 0%
inhibition of growth at 30 µM (A549 [21]): 25%
inhibition of growth at 320 µM (A549 [22]): 50%
inhibition of growth at 30 µM (A549 [23]): 25%
inhibition at 72 h, 30 µM [24]: 5%
inhibition of growth at 320 µM (A549 [25]): 50%
inhibition of growth at 160 µM (T47D [26]): 50%
inhibition of growth at 160 µM (A549 [27]): 50%
